# Source: paper PMC5414581 (Neuropharmacology, 2017)
# Changes are numbered by the printed parent chain. Entries after “also recorded” stand apart in the source; their conditions may differ. Where a SMILES comes first, the peptide text is derived from it. Where no end group is shown, it is not given here. Me2 = N,N-dimethyl-lysine
# T1: human NPS receptor, 107I variant (human) (UniProt Q6W5P4)
# T1 sequence: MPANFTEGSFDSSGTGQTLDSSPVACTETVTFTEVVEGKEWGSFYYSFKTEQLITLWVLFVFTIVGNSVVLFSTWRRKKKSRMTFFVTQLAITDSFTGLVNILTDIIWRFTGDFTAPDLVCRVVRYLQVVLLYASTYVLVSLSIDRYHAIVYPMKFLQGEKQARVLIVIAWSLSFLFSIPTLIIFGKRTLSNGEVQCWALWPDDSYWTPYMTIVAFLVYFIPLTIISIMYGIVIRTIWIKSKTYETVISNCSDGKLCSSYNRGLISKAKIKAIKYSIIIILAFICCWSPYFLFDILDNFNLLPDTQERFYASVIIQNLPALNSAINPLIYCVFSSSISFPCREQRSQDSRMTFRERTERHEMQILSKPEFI
# T2: hNPSR-107I (Homo sapiens, UniProt Q6W5P4, N107I)
# T2 sequence (Q6W5P4 1-371 N107I): T1 sequence
# T3: mNPSR (Mus musculus, UniProt Q8BZP8)
# T3 sequence (Q8BZP8 1-371): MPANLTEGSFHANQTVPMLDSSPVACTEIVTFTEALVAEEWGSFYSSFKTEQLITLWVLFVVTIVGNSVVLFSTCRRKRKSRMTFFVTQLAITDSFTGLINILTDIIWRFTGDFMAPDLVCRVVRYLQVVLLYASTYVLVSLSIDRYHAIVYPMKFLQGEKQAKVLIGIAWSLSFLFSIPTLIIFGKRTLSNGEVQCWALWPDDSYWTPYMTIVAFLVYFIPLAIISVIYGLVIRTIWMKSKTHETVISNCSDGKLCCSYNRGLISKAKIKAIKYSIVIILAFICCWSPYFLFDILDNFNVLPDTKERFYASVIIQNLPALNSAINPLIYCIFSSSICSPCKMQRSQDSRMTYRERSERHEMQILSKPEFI
# T4: hNPSR-107N (Homo sapiens, UniProt Q6W5P4)
# T4 sequence (Q6W5P4 1-371): T1 sequence with I107N
# T5: human NPS receptor, 107N variant (human) (UniProt Q6W5P4)
# T5 sequence: T1 sequence with I107N
# T6: mouse NPS receptor (mouse) (UniProt Q8BZP8)
# T6 sequence: T3 sequence (Q8BZP8 1-371)
# B1: Neuropeptide S (peptide)
# peptide: SFRNGVGTGMKKTSFQRAKS
# B2: 6. SerPheLysCOCF3Asn-NH2 (peptide)
# peptide: SFK(trifluoroacetyl)N-NH2
# B3: 3. SerPheArgAsn-NH2 (peptide)
# peptide: SFRN-NH2
# B4: 4. SerPheLysAsn-NH2 (peptide)
# peptide: SFKN-NH2
# B5: 1. SerPheArgAsnGlyVal-NH2 (peptide)
# peptide: SFRNGV-NH2
# B6: 5. SerPheDimethylLysAsn-NH2 (peptide)
# peptide: SFK(Me2)N-NH2
# B7: 2. SerPheArgAsnGly-NH2 (peptide)
# peptide: SFRNG-NH2
# Legend:
# [1] = target: T1, human NPS receptor, 107I variant (human)
# mice [2] = assay: Marble Burying; type: in vivo, mouse
# mice [3] = assay: Locomotor stimulation; type: in vivo, mouse; conditions: RTI-118 50 mg/kg i.p.; compound 4 10 nmole ICV
# In short: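 Mice were habituated 1 h in a 40 × 40 cm infrared-beam open field in a novel room, during the light phase. Test compound in aCSF/0.1% BSA was given ICV into the lateral ventricle under brief isoflurane. Recording began after ≥5 min recovery. The antagonist was given 50 mg/kg i.p. in saline as pretreatment. Misplaced injections were excluded post-mortem. n = 7–11 per group; one-way ANOVA with Dunnett's test.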
# hNPSR-107I [4] = target: T2, hNPSR-107I; assay: Ca+2 mobilization assay, CHO-Gα16 hNPSR-107I cells; type: cell-based
# In short: (§1)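 FLIPR Calcium 5 dye diluted 1:40 in HBSS, 20 mM HEPES, 2.5 mM probenecid, pH 7.4, loaded 45 min at 37 °C. Cells were plated overnight without selection antibiotics: CHO-Gα16 hNPSR-107I/N at 25,000/well and HEK 293T mNPSR at 35,000/well. Cells were pretreated 15 min at 1% DMSO. Test compound or NPS was added during a 60 s read (ex 485/em 525). Peak RFU was fit to a three-parameter logistic curve to give EC50. Bias was taken as Log(max/EC50), calcium versus cAMP, relative to NPS.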
# mNPSR [5] = target: T3, mNPSR; assay: cAMP accumulation assay; type: cell-based
# In short: (§2)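 Cells were harvested with versene and suspended in HBSS, 5 mM HEPES, 0.5 mM IBMX, 0.1% BSA, pH 7.4: hNPSR-107N at 8,000/well, hNPSR-107I at 4,000/well, mNPSR at 20,000/well. Agonist was incubated at room temperature for 30 min (human lines) or 1 h (mNPSR). LANCE Ultra TR-FRET detection ran 1 h in the dark. RFU was interpolated to fmol cAMP from a standard curve, and a three-parameter fit gave EC50.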
# mNPSR [6] = target: T3, mNPSR; assay: Ca+2 mobilization assay, HEK 293T mNPSR cells; type: cell-based
# In short: as §1
# hNPSR-107I [7] = target: T2, hNPSR-107I; assay: cAMP accumulation assay; type: cell-based
# In short: as §2
# hNPSR-107N [8] = target: T4, hNPSR-107N; assay: cAMP accumulation assay; type: cell-based
# In short: as §2
# hNPSR-107N [9] = target: T4, hNPSR-107N; assay: Ca+2 mobilization assay, CHO-Gα16 hNPSR-107N cells; type: cell-based; conditions: hNPSR 107N cell line
# In short: as §1
# mice [10] = assay: Light-Dark Box; type: in vivo, mouse; conditions: 1 nmole ICV, 5–10 minutes before test
# mice [11] = assay: Passive Avoidance; type: in vivo, mouse; conditions: ICV 20 minutes after training, tested 48 hours after training; compound 4 0.01-10 nmole, NPS 1 nmole; vs aCSF
# hNPSR-107I [12] = target: T2, hNPSR-107I; conditions: ref Bernier et al., 2006; cited from earlier work
# [13] = target: T5, human NPS receptor, 107N variant (human)
# [14] = target: T6, mouse NPS receptor (mouse)
# [15] = hNPSR 107I cell line, fraction of maximal window for response
# [16] = mNPSR cell line, fraction of maximal window for response
molecule,measurement,setting,value
7. SerPheAOCAsn-NH2 (peptide),"EC50 of calcium mobilization, CHO-Gα16 hNPSR-107I cells",[1],436 nM
O=C(NCCN1CCCCC1)N1CCN2C(=O)OC(c3ccccc3)(c3ccccc3)C2C1 (stereo not shown) [RTI-118],block of compound 4 effect on marble burying by pretreatment,mice [2]; RTI-118 20 mg/kg fifteen minutes before compound 4 0.5 nmole,effects of 4 can be blocked; also recorded: blocked by the pretreatment with RTI-118
same,block of compound 4 induced locomotor effects by pretreatment,mice [3],induced locomotor effects can be blocked; also recorded: this effect is blocked by pretreatment
"NCCCC[C@H](NC(=O)[C@H](Cc1ccccc1)NC(=O)[C@@H](N)CO)C(=O)N[C@@H](CC(N)=O)C(N)=O [compound 4, SerPheLysAsn-NH2] (H-SFKN-NH2)",EC50,hNPSR-107I [4],3.02 ± 0.74 nM
same,EC50,mNPSR [5],911 ± 86 nM
same,EC50,mNPSR [6],100 ± 5.3 nM
same,EC50,hNPSR-107I [7],117 ± 22 nM
"SFRNGV-NH2 [compound 1, SerPheArgAsnGlyVal-NH2]",EC50,mNPSR [5],13.4 ± 4.8 nM
same,EC50,mNPSR [6],2.03 ± 0.3 nM
same,EC50,hNPSR-107I [7],1.95 ± 0.28 nM
same,cAMP Accumulation EC50,hNPSR-107I [7]; hNPSR 107I cell line,comparable potency to NPS
same,EC50,hNPSR-107N [8],427 nM
"SFRNGVGTGMKKTSFQRAKS [NPS, Neuropeptide S]",BIAS (Bias Toward Calcium),hNPSR-107N [9]; calcium versus cAMP pathway,1.00
same,Calcium Mobilization Max,hNPSR-107N [9]; fraction of maximal window for response,0.97
same,BIAS (Bias Toward Calcium),"hNPSR-107I [4]; hNPSR 107I cell line, calcium versus cAMP pathway",1.00
same,Calcium Mobilization Max,hNPSR-107I [4]; [15],0.96
same,number of marbles buried,"mice [2]; 1 nmole ICV, twenty minutes before test, vs aCSF (Figure 5A)",NPS and 4 produce similar effects; also recorded: significantly decreased the number of marbles buried
same,cAMP Accumulation Max,mNPSR [5]; [16],0.82
same,BIAS (Bias Toward Calcium),"mNPSR [6]; mNPSR cell line, calcium versus cAMP pathway",1.00
same,Calcium Mobilization Max,mNPSR [6]; [16],1
same,number of entries into the light-side,mice [10],Neither NPS nor 4 significantly increased the number of entries into the light-side; also recorded: significantly more entries than compound 4 treated animals
same,time spent on the light side,mice [10]; vs aCSF,significantly increased the time spent on the light-side; also recorded: spent significantly more time on the light-side than the compound 4 treated animals
same,cAMP Accumulation Max,hNPSR-107I [7]; [15],1
same,latency to enter the dark compartment,mice [11],appear to have the same maximal effects; also recorded: significantly increased the latency time
same,cAMP Accumulation Max,"hNPSR-107N [8]; hNPSR 107N cell line, fraction of maximal window for response",0.97
same,selectivity for the hNPSR-107I over the hNPSR-107N (calcium mobilization EC50),hNPSR-107I [12],5 fold
B1,"EC50 of cAMP accumulation, HEK 293T hNPSR-107N cells",[13],48.9 nM
same,"EC50 of calcium mobilization, CHO-Gα16 hNPSR-107N cells",[13],2 nM
same,"EC50 of cAMP accumulation, HEK 293T hNPSR-107I cells",[1],4.19 nM
same,"EC50 of calcium mobilization, CHO-Gα16 hNPSR-107I cells",[1],0.59 nM
same,"EC50 of cAMP accumulation, HEK 293T mNPSR cells",[14],3.67 nM
same,"EC50 of calcium mobilization, HEK 293T mNPSR cells",[14],5.55 nM
B2,"EC50 of calcium mobilization, CHO-Gα16 hNPSR-107I cells",[1],563 nM
B3,"EC50 of cAMP accumulation, HEK 293T hNPSR-107N cells",[13],> 10000 nM
same,"EC50 of calcium mobilization, CHO-Gα16 hNPSR-107N cells",[13],998 nM
same,"EC50 of cAMP accumulation, HEK 293T hNPSR-107I cells",[1],129 nM
same,"EC50 of calcium mobilization, CHO-Gα16 hNPSR-107I cells",[1],2.43 nM
same,"EC50 of cAMP accumulation, HEK 293T mNPSR cells",[14],800 nM
same,"EC50 of calcium mobilization, HEK 293T mNPSR cells",[14],66.6 nM
B4,"EC50 of cAMP accumulation, HEK 293T hNPSR-107I cells",[1],117 nM
same,"EC50 of calcium mobilization, CHO-Gα16 hNPSR-107I cells",[1],3.02 nM
same,"EC50 of cAMP accumulation, HEK 293T mNPSR cells",[14],911 nM
same,"EC50 of calcium mobilization, HEK 293T mNPSR cells",[14],100 nM
B5,"EC50 of cAMP accumulation, HEK 293T hNPSR-107N cells",[13],427 nM
same,"EC50 of cAMP accumulation, HEK 293T hNPSR-107I cells",[1],1.95 nM
same,"EC50 of cAMP accumulation, HEK 293T mNPSR cells",[14],13.4 nM
same,"EC50 of calcium mobilization, HEK 293T mNPSR cells",[14],2.03 nM
B6,"EC50 of calcium mobilization, CHO-Gα16 hNPSR-107I cells",[1],43.5 nM
B7,"EC50 of cAMP accumulation, HEK 293T hNPSR-107N cells",[13],> 10000 nM
same,"EC50 of cAMP accumulation, HEK 293T hNPSR-107I cells",[1],3060 nM
same,"EC50 of cAMP accumulation, HEK 293T mNPSR cells",[14],> 10000 nM
same,"EC50 of calcium mobilization, HEK 293T mNPSR cells",[14],1010 nM
